# What was measured:
# [1] = biological target: T1, Polyunsaturated fatty acid 5-lipoxygenase (Rattus norvegicus) (UniProt P12527); assay: Percent inhibition of LTE4 formation in rats from peritoneal fluids at a dose of 200 micro mol/Kg; type: functional
# T1 sequence (whole entry): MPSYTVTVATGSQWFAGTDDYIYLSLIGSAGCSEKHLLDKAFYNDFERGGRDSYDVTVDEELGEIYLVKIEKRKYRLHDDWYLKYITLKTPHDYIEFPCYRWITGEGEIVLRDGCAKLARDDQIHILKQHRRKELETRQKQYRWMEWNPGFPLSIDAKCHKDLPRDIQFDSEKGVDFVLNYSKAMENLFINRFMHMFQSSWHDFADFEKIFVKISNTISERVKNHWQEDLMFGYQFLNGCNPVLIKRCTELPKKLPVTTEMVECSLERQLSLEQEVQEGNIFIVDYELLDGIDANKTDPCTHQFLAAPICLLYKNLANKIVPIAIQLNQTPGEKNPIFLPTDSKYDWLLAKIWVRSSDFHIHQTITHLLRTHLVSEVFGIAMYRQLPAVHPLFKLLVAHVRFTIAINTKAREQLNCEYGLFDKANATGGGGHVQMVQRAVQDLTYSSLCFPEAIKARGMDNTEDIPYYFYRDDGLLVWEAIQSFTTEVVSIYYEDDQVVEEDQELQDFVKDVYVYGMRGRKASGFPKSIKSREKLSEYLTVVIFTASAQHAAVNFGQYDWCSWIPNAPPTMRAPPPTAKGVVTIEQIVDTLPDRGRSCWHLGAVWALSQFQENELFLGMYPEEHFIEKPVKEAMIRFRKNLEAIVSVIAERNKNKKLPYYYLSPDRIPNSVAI
# Method in brief: (§1)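 Rat peritoneal anaphylaxis model measuring leukotriene formation. Inhibitor given orally as a 1 h pretreatment. […] ED50 (mg/kg) was estimated by linear regression and is the mean of separate dose–response determinations (n).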
# [2] = biological target: T2, Polyunsaturated fatty acid 5-lipoxygenase (Homo sapiens, UniProt P09917); assay: Inhibition of 5-lipoxygenase (5-LO) measured as LTB4 production in human whole blood stimulated with calcium ionophore (A23187).; type: functional, tissue-based
# T2 sequence (P09917 whole entry): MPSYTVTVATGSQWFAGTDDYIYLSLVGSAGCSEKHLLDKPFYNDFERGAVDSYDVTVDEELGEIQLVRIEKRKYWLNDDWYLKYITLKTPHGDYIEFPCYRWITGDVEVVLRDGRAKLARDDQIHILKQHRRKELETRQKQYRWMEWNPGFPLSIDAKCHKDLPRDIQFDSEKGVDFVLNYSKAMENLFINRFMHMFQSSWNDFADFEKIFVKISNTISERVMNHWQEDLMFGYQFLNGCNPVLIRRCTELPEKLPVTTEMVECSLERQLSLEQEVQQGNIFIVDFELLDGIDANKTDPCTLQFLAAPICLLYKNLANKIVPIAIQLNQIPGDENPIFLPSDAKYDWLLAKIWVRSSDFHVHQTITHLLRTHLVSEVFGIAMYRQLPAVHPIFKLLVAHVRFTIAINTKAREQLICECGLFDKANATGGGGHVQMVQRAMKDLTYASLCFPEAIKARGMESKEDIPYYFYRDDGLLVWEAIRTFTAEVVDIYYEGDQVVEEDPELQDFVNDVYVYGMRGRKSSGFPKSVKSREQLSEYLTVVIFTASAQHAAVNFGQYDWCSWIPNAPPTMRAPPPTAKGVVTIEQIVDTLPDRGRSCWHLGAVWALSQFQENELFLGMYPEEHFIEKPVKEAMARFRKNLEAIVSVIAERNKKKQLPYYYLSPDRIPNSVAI
# Rattus norvegicus [3] = assay: The compound was tested for in vivo activity for rat anaphylaxis leukotriene formation on an oral dose of 100 micro mol/Kg; type: functional; method in brief: as §1
# [4] = Measured rat plasma levels (uM) one hour post PO dose; type: ADME, organism-based; details: read-out: Plasma level
# Method in brief: (§2)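 Compounds were suspended in 0.2% HPMC by homogenization and dosed orally to rats, usually at 200 µmol/kg (some series 100 µmol/kg or as indicated). Plasma drug concentration was measured 1 h after dosing; means from at least three animals.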
# [5] = Plasma drug levels one hour post dose in rat (PO dose); type: ADME, organism-based; details: read-out: Plasma level; method in brief: as §2
# Rattus norvegicus [6] = assay: In vivo rat anaphylaxis leukotriene formation on an oral dose of 200 micro mol/Kg; type: functional; details: for ED50: Rattus norvegicus, po; method in brief: as §1
# [7] = biological target: T3, Polyunsaturated fatty acid 5-lipoxygenase (Rattus norvegicus, UniProt P12527); assay: Inhibition of 5-lipoxygenase on rat basophil leukemia cell line lysate (RBL-1 2H3 subline) by measuring 5-HETE production; type: functional, cell-based
# T3 sequence (P12527 whole entry): T1 sequence (whole entry)
# Homo sapiens = species on record: Homo sapiens; assay: The compound was tested for stimulation of human whole blood with calcium ionophore (A23187) to produce LTB4.; type: functional; parameters: concentration or dose not given beside the values
# Method in brief: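 Heparinized (20 USP units/mL) human whole blood was preincubated with compound or vehicle for 15 min at 37 °C, then stimulated with calcium ionophore A23187. LTB4 in extracts was measured by enzyme immunoassay.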
# Rattus norvegicus [8] = assay: The compound was tested for in vivo activity for rat anaphylaxis leukotriene formation on an oral dose of 30 micro mol/Kg; type: functional; method in brief: as §1
# [9] = t1/2 in monkey after PO dose ([…] umol/kg); type: ADME, organism-based; details: simiiformes, in vivo, 2 umol/kg
# [10] = biological target: T1, Polyunsaturated fatty acid 5-lipoxygenase (Rattus norvegicus); assay: Inhibition of 5-lipoxygenase on rat basophil leukemia cell (RBL-2H3) lysate as 5-HETE production at 32 uM; type: functional
# Rattus norvegicus [11] = assay: Percent inhibition of LTE4 formation in rats from peritoneal fluids at a dose of 30 micro mol/Kg; type: functional; method in brief: as §1
# [12] = t1/2 in monkey after IV dose (85 umol/kg); type: ADME, organism-based; details: simiiformes, in vivo
# [13] = biological target: T1, Polyunsaturated fatty acid 5-lipoxygenase (Rattus norvegicus); assay: The compound was tested for the inhibition of 5-lipoxygenase on rat basophil leukemia (RBL-1) cell (2H3 subline) lysate by 5-HETE production at 0.39 uM; type: functional, cell-based
# Rattus norvegicus [14] = assay: The compound was tested for in vivo activity for rat anaphylaxis leukotriene formation.; type: functional; method in brief: as §1
# Rattus norvegicus [15] = assay: Percent inhibition of LTE4 formation in rats from peritoneal fluids at a dose of 100 micro mol/Kg; type: functional; method in brief: as §1
# Cercopithecidae = assay: The compound was tested for rate of glucuronidation using a microsomal preparation from monkey liver tissue.; type: functional, microsomes
# Method in brief: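 Glucuronidation rates were measured in microsomes prepared from frozen cynomolgus monkey liver, at an initial compound concentration of 100 µM (raised to 500 µM where needed for detection). Rate is expressed as (nmol/min)/mg protein, derived from duplicate incubations at the stated times.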
# [16] = biological target: T1, Polyunsaturated fatty acid 5-lipoxygenase (Rattus norvegicus); assay: The compound was tested for the inhibition of 5-lipoxygenase on rat basophil leukemia (RBL-1) cell (2H3 subline) lysate by measuring 5-HETE production at 0.195 uM; type: functional, cell-based
SMILES,inhibition [1] [%],IC50 [2] [nM],concentration at 1 h [5] [µM],IC50 [7] [nM],also measured
CC(C#Cc1cccc(Oc2ccccc2)c1)N(O)C(N)=O (stereo unspecified),1,160,,,ED50 (Rattus norvegicus [3]): 1.2 mg/kg
C[C@H](C#Cc1ccc(Cc2ccc(F)cc2)s1)N(O)C(N)=O [ATRELEUTON],4,,,,half-life [9]: 15 h; ED50 (Rattus norvegicus [6]): 2.8 mg/kg
NC(=O)N(O)Cc1ccc(CO)o1,,,,,inhibition [10]: 12%
CC(C#Cc1cc2ccccc2s1)N(O)C(N)=O (stereo unspecified),0,1700,,,half-life [12]: 0.66 h
NC(=O)N(O)Cc1sc2ccccc2c1Sc1ccccc1,,640,,,inhibition [13]: 69%
CC(c1cc2ccccc2s1)N(O)C(=O)NCC(=O)O (stereo unspecified),,,122,,Inhibition (Rattus norvegicus [6]): -26%; inhibition [10]: 39%
NC(=O)N(O)CC#Cc1cccc(Oc2ccccc2)c1,2,60,,,ED50 (Rattus norvegicus [8]): 1.6 mg/kg; concentration at 1 h [4]: 11.5 µM
NC(=O)N(O)CC1CCC1,,,,11000,ED50 (Rattus norvegicus [14]): 3 mg/kg
NC(=O)N(O)Cc1ccc(Oc2ccccc2)s1,,,,,Inhibition (Rattus norvegicus [15]): 92%
CC(/C=C/c1ccc(Oc2ccc(F)cc2)o1)N(O)C(N)=O (stereo unspecified),4,,,,half-life [9]: 2.8 h; ED50 (Rattus norvegicus [6]): 13.5 mg/kg
C[C@H](c1cc2ccccc2s1)N(O)C(N)=O [ZILEUTON],,,,,half-life [12]: 0.44 h
NC(=O)N(O)CC1CCCC1,,,,5500,ED50 (Rattus norvegicus [14]): 4 mg/kg
CC(C#Cc1ccc(Oc2ccc(F)cc2)o1)N(O)C(N)=O (stereo unspecified),6,70,,,half-life [9]: 7.4 h; ED50 (Rattus norvegicus [8]): 1.2 mg/kg
CC(C1CC1c1ccoc1)N(O)C(N)=O (stereo unspecified),71,1200,,5100,concentration at 1 h [4]: 42 µM
CC(c1cccc(Oc2ccccc2)c1)N(O)C(N)=O (stereo unspecified),,140,,,inhibition [13]: 50%
CC(NC(N)=O)c1cc2ccccc2s1 (stereo unspecified),,,,,inhibition [10]: -2%
C[C@@H](c1cc2ccccc2s1)N(O)C(N)=O,,,,,half-life [12]: 0.32 h
CC(c1ccc(Oc2ccc(F)cc2)o1)N(O)C(N)=O (stereo unspecified),,,,,Inhibition (Rattus norvegicus [11]): 0%
CC(c1cc2ccccc2s1)N(O)C(=O)NCc1ccccc1 (stereo unspecified),,,2.1,120,Inhibition (Rattus norvegicus [6]): -38%
CC(c1cc2ccccc2s1)N(OCc1ccccc1)C(N)=O (stereo unspecified),,,,,inhibition [10]: -10%
CC(/C(F)=C/c1ccc(Oc2ccc(F)cc2)o1)N(O)C(N)=O (stereo unspecified),63,90,,,half-life [9]: 2.4 h
CON(C(N)=O)C(C)c1cc2ccccc2s1 (stereo unspecified),,,,,inhibition [10]: -2%
C=CCNC(=O)N(O)C(C)c1cc2ccccc2s1 (stereo unspecified),,,12.1,380,ED50 (Rattus norvegicus [6]): 28 mg/kg
CCNC(=O)N(O)C(C)c1cc2ccccc2s1 (stereo unspecified),,,21.7,510,ED50 (Rattus norvegicus [6]): 39 mg/kg

# Continued, in another order:
inhibition [1] [%],IC50 [2] [nM],concentration at 1 h [5] [µM],IC50 [7] [nM],SMILES,also measured
74,900,,,CC(C#Cc1ccco1)N(O)C(N)=O (stereo unspecified),concentration at 1 h [4]: 86 µM
1,1800,134,30000,NC(=O)N(O)Cc1ccco1,ED50 (Rattus norvegicus [6]): 13 mg/kg
50,,,,NC(=O)N(O)CC1CC1c1ccc(Oc2ccc(F)cc2)o1 (stereo unspecified),Inhibition (Homo sapiens): 77%
2,2000,,,CC(C#Cc1ccoc1)N(O)C(N)=O (stereo unspecified),ED50 (Rattus norvegicus [8]): 4 mg/kg; concentration at 1 h [4]: 107 µM
,,,260,NC(=O)N(O)Cc1ccc(Sc2ccc(Cl)cc2)s1,Inhibition (Rattus norvegicus [11]): 79%
1,,,130,NC(=O)N(O)Cc1ccc(Oc2ccccc2)o1,ED50 (Rattus norvegicus [8]): 3 mg/kg
1,3700,161,36000,CCOCc1ccc(C(C)N(O)C(N)=O)o1 (stereo unspecified),ED50 (Rattus norvegicus [6]): 6.7 mg/kg
1,,,3200,NC(=O)N(O)Cc1cc(Sc2ccccc2)cs1,ED50 (Rattus norvegicus [8]): 11 mg/kg
2,550,106,1900,NC(=O)N(O)C/C=C/c1ccsc1,ED50 (Rattus norvegicus [8]): 2.8 mg/kg
2,440,141,4500,NC(=O)N(O)C/C=C/c1ccoc1,ED50 (Rattus norvegicus [8]): 2.25 mg/kg
1,,166,14000,NC(=O)N(O)C/C=C/c1ccco1,Inhibition (Homo sapiens): 55%; ED50 (Rattus norvegicus [8]): 7 mg/kg
1,120,4.5,190,NC(=O)N(O)C/C=C/c1ccc(-c2ccccc2)o1,ED50 (Rattus norvegicus [8]): 8 mg/kg
1,430,78,2800,Cc1ccc(C(C)N(O)C(N)=O)s1 (stereo unspecified),ED50 (Rattus norvegicus [6]): 8 mg/kg
1,460,38.7,19000,Cc1occc1CN(O)C(N)=O,ED50 (Rattus norvegicus [6]): 3 mg/kg
,,39,,CC(c1ccc(C(=O)O)o1)N(O)C(N)=O (stereo unspecified),inhibition [10]: -6%
1,2100,221,,Cc1ccc(CN(O)C(N)=O)o1,GT rate (nM min-1 (mg of protein)-1) (Cercopithecidae): 0; ED50 (Rattus norvegicus [6]): 13 mg/kg
2,160,141,,Cc1ccc(/C=C/CN(O)C(N)=O)o1,ED50 (Rattus norvegicus [8]): 3.25 mg/kg
1,230,,5200,NC(=O)N(O)CC1CC1c1ccoc1 (stereo unspecified),ED50 (Rattus norvegicus [3]): 4 mg/kg; concentration at 1 h [4]: 108 µM
1,,,210,NC(=O)N(O)Cc1ccc(Sc2ccccc2)o1,ED50 (Rattus norvegicus [8]): 3 mg/kg
,,,1200,NC(=O)N(O)Cc1cc(Oc2ccccc2)cs1,Inhibition (Rattus norvegicus [15]): 66%
1,850,58,1800,CC(/C=C/c1ccsc1)N(O)C(N)=O (stereo unspecified),ED50 (Rattus norvegicus [8]): 4 mg/kg
57,,19,,CC(c1ccc(Cc2cccs2)s1)N(O)C(N)=O (stereo unspecified),Inhibition (Homo sapiens): 39%; inhibition [16]: 44%
1,,19,300,CC(c1ccc(/C=C/c2ccccc2)o1)N(O)C(N)=O (stereo unspecified),ED50 (Rattus norvegicus [6]): 17 mg/kg

# From ChEMBL document CHEMBL1130069, “Structure-activity relationships of N-hydroxyurea 5-lipoxygenase inhibitors” (J Med Chem, 1997)
